Compound activity: PubChem, several laboratories
This is a sample that favours compounds with a hit; in the whole collection about 3.8% have one here.
RGS4 pot: potentiators or activators of RGS4. HEK293 M3R/inducible RGS4, carbachol calcium flux Fluo4; active compounds read low. B-score at 10 µM. 310,000 tested, 0.92% active. AID 463111;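 active = B-score of the integrated calcium signal more than 4 SD below the library mean, with starting fluorescence not abnormally high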;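 also: negative B-score means reduced calcium response which marks RGS4 activation or potentiation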
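Material: M3R-expressing HEK293 line, RGS4 induced by doxycycline | Schedule: Overnight RGS4 induction, 30 min dye load 37 °C, 20 min compound RT | Measured by: Fluo4 fluorescence kinetic imaging of calcium | Read-out: Integrated calcium ratio converted to B score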
MrgX1 allo act: allosterically activates human MrgX1 receptor signaling | B-score at 10 µM | 310,000 tested, 0.63% active | Q96LB2 | MrgX1-HEK293, Fluo-4 calcium flux, FDSS; active compounds read high | AID 588675;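 active = plate-corrected calcium response at least 3 library SD above typical, normal starting fluorescence, not activating the receptor alone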;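 also: compound read alongside a low EC10 to EC30 dose of BAM8-22 agonist; peak minus trough fluorescence over baseline measured at the second addition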
Target sequence (Q96LB2 whole entry, looked up): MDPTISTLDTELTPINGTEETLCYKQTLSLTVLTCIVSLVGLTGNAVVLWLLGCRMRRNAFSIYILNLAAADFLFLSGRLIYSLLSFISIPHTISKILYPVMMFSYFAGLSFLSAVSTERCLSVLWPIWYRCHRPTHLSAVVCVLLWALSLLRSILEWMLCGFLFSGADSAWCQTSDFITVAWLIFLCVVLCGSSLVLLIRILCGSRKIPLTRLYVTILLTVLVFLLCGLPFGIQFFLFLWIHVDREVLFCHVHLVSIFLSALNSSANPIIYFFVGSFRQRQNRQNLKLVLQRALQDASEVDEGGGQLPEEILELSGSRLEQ
MrgX1 antag: blocks BAM8-22 activation of human MrgX1 receptor. MRGX1-HEK293 calcium flux, Fluo-4, BAM8-22 antagonism; active compounds read low. B-score at 10 µM. 310,000 tested, 1.3% active. AID 588676;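 active = calcium-response B-score plate-corrected more than 3 library SD below zero, starting fluorescence within 5 deviations, no agonist response on first addition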;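 also: peak minus trough fluorescence over baseline after final BAM8-22 challenge near maximal dose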
RGS4 inh: human RGS4 inhibition; P49798; HEK293 M3R/RGS4 inducible, Fluo-4 calcium flux; active compounds read high; triggered by carbachol at its EC20; AID 463165; B-score at 10 µM; 310,000 tested, 0.45% active;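 active = B-score, a plate-corrected calcium signal, over three deviations above library mean, with baseline fluorescence within five deviations of library mean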;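 also: RGS4 expression induced by doxycycline in cells with stable M3 receptor; B-score is computed from the integrated fluorescence ratio over baseline after carbachol; higher B-score means a larger calcium signal and so more RGS4 inhibition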
Target sequence (P49798 whole entry, looked up): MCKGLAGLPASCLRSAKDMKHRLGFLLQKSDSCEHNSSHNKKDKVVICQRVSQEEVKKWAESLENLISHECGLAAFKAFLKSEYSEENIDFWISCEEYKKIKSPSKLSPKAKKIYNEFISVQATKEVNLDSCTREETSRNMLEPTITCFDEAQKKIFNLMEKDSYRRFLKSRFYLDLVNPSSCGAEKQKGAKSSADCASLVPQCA
MrgX1 agonist: agonists of human MrgX1 receptor | Q96LB2 | MrgX1-HEK293 cells, Fluo-4 calcium fluorescence, agonist mode; active compounds read high | B-score at 10 µM | 310,000 tested, 0.44% active | AID 588627;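 active = calcium response B-score plate-corrected fluorescence ratio at least 3 library SD, with starting fluorescence B-score inside 5 SD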
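Material: MrgX1-expressing HEK293 cells / Dosing: compound as first of three additions / Incubation: overnight seeding, then 1 h dark dye loading / Signal: Fluo-4 NW calcium fluorescence / Evaluation: B-scored fluorescence response ratio / Benchmarks: positive and negative control wells on each plate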
Lipid droplet: hepatic lipid droplet formation modulation; AML12 mouse hepatocytes, oleate lipid droplets, BODIPY imaging; inhibition, % at 6.5 µM; 240,000 tested, 0.4% active; AID 1656;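 active = lipid droplet intensity inhibited by at least 50%, with more than 500 cells counted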
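Test system: AML12 hepatocytes (mouse); reagent: oleate loading, 100 µM; dosing: one dose, 6.5 µM compound; incubation: overnight exposure; signal: fluorescence imaging, 20x objective, two fields per well; read-out basis: % inhibition of corrected integrated BODIPY droplet signal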
RGS4 block valid: RGS4 inhibitor validation | shares compounds with RGS4 inh | calcium response, % at 10 µM | HEK293 M3R/RGS4, carbachol calcium Fluo-4 fluorescence; carbachol added at its EC20; 0 = buffer wells, 100 = carbachol control | 1,700 tested, 65% active;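 active = duplicate-averaged calcium response above the buffer-only control mean plus 5 SD of those controls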;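 also: integrated fluorescence ratio F max minus min over baseline F0; higher response in RGS4-induced cells means RGS4 inhibition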
M3R Ca ctr: counter-screen for RGS4 inhibitors: effect in non-induced cells | shares compounds with RGS4 inh | HEK293 M3R non-induced, carbachol calcium Fluo-4; submaximal (EC20) carbachol stimulus; buffer wells 0%, carbachol control wells 100% | activity (percent), % at 10 µM | 1,900 tested, 20% active; call rule not given here;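 also: RGS4 induction absent so cells express M3R without RGS4; higher means more calcium signal and flags a non-specific hit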
M3R basal Ca ctr: second RGS4 inhibitor counter-screen in uninduced cells lacking carbachol. HEK293 M3R/RGS4 non-induced, Fluo-4 calcium, no carbachol; normalised: buffer wells 0%, carbachol wells 100%. 1,900 tested, 22% active. calcium response (agonist-mode artifact), % at 10 µM. shares compounds with RGS4 inh;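 active = duplicate-averaged calcium rise in uninduced cells above buffer wells' mean plus 5 SD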
Hits are given with their value.

`Cc1ccc(-n2ccc(=O)c(C(=O)Nc3ccc(S(=O)(=O)Nc4onc(C)c4C)cc3)n2)cc1` gave RGS4 pot inactive, MrgX1 allo act inactive, MrgX1 antag inactive, RGS4 inh inactive, MrgX1 agonist inactive, Lipid droplet inactive, M3R Ca ctr inactive and M3R basal Ca ctr inactive.
Screening Cc1ccc(NC(=O)c2ccc3nsnc3c2)c(C)c1 returned RGS4 pot inactive, MrgX1 allo act inactive, MrgX1 antag inactive, RGS4 inh inactive, MrgX1 agonist inactive and Lipid droplet inactive.
`Cc1ccc(-c2ccc(C(=O)NCc3ccc(Cl)cc3)o2)c2ccccc12` gave RGS4 pot inactive, MrgX1 allo act inactive, MrgX1 antag inactive, RGS4 inh 4.8, MrgX1 agonist inactive, Lipid droplet inactive, RGS4 block valid inactive, M3R Ca ctr inactive and M3R basal Ca ctr 16%.
For COc1cc(C=C2C(=O)c3ccccc3C2=O)cc(OC)c1 the results were RGS4 pot inactive, MrgX1 allo act inactive, MrgX1 antag inactive, RGS4 inh 7.52, MrgX1 agonist inactive, Lipid droplet inactive, RGS4 block valid 8.5%, M3R Ca ctr inactive and M3R basal Ca ctr inactive.
`CSc1ccccc1NC(=S)NC1CCCCC1` gave RGS4 pot inactive, MrgX1 allo act inactive, MrgX1 antag inactive, RGS4 inh inactive, MrgX1 agonist inactive and Lipid droplet inactive.
`CCCN(C(=O)Cc1c(C(=O)O)n(C)c2ccccc12)c1cccc(C)c1` gave RGS4 pot inactive, MrgX1 allo act inactive, MrgX1 antag inactive, RGS4 inh 6.23, MrgX1 agonist inactive, RGS4 block valid 12.5%, M3R Ca ctr 67.5% and M3R basal Ca ctr 11.5%.
`COc1ccc2cc(CCNS(=O)(=O)c3ccc(NC(C)=O)cc3)c(=O)[nH]c2c1` gave RGS4 pot inactive, MrgX1 allo act inactive, MrgX1 antag inactive, RGS4 inh inactive, MrgX1 agonist inactive and Lipid droplet inactive.
Cc1ccc(Nc2nc(N)nc(CN3CCN(Cc4ccc5c(c4)OCO5)CC3)n2)cc1Cl was read as RGS4 pot inactive, MrgX1 allo act inactive, MrgX1 antag inactive, RGS4 inh 6.2, MrgX1 agonist inactive, RGS4 block valid inactive, M3R Ca ctr inactive and M3R basal Ca ctr inactive.
COc1ccc(CNC(C)C(=O)Nc2ccc3ccccc3c2)cc1OC (stereo not drawn) was read as RGS4 pot inactive, MrgX1 allo act inactive, MrgX1 antag inactive, RGS4 inh inactive, MrgX1 agonist inactive and Lipid droplet inactive.
`COc1ccc(C2CC(c3cccs3)=NN2S(=O)(=O)c2ccc(C)cc2)cc1` (stereo not drawn) gave RGS4 pot inactive, MrgX1 allo act inactive, MrgX1 antag inactive, RGS4 inh 6.2, MrgX1 agonist inactive, RGS4 block valid 17%, M3R Ca ctr inactive and M3R basal Ca ctr inactive.
`O=C(CN1C(=O)CCC1=O)Nc1nc(-c2ccc3ccccc3c2)cs1` gave RGS4 pot inactive, MrgX1 allo act inactive, MrgX1 antag inactive, RGS4 inh 8, MrgX1 agonist inactive, Lipid droplet inactive, RGS4 block valid 5.0%, M3R Ca ctr inactive and M3R basal Ca ctr inactive.
For Cc1cccc(NC(=O)C2(c3cccs3)CCOCC2)c1 the results were RGS4 pot inactive, MrgX1 allo act inactive, MrgX1 antag inactive, RGS4 inh inactive, MrgX1 agonist inactive and Lipid droplet inactive.
`CCCCNS(=O)(=O)c1ccc2nc(-c3cccs3)cc(C(=O)NCC(OC)OC)c2c1` gave RGS4 pot inactive, MrgX1 allo act inactive, MrgX1 antag inactive, RGS4 inh inactive and MrgX1 agonist inactive.
Oc1c(-c2cc(-c3ccco3)[nH]n2)ccc2ccccc12 was read as RGS4 pot inactive, MrgX1 allo act inactive, MrgX1 antag inactive, RGS4 inh 12, MrgX1 agonist inactive, Lipid droplet inactive, RGS4 block valid 30%, M3R Ca ctr 31% and M3R basal Ca ctr inactive.
For S=C(Nc1ccccc1)Nc1nc2ccccc2n1CCOc1ccc(Br)cc1 the results were RGS4 pot inactive, MrgX1 allo act inactive, MrgX1 antag inactive, RGS4 inh 5, MrgX1 agonist inactive, Lipid droplet inactive, RGS4 block valid 10%, M3R Ca ctr inactive and M3R basal Ca ctr inactive.
Screening CC(C)CC1(C(=O)NCc2cc(F)cc(C(F)(F)F)c2)C=CCN1C(=O)c1ccccc1 (stereo not drawn) returned RGS4 pot inactive, MrgX1 allo act inactive, MrgX1 antag inactive, RGS4 inh inactive, MrgX1 agonist inactive and Lipid droplet inactive.
Cn1c(NC(=O)C[n+]2cc(-c3ccc(Cl)c(Cl)c3)n3c2CCC3)cc(=O)n(C)c1=O was read as RGS4 pot inactive, MrgX1 allo act inactive, MrgX1 antag inactive, RGS4 inh inactive, MrgX1 agonist inactive and Lipid droplet inactive.
For CC1CCC2C(=O)N(c3ccc(C(=O)Oc4cccc5cccnc45)cc3)C(=O)C2C1 (stereo not drawn) the results were RGS4 pot inactive, MrgX1 allo act inactive, MrgX1 antag inactive, RGS4 inh 5.2, MrgX1 agonist inactive, Lipid droplet inactive, RGS4 block valid 25%, M3R Ca ctr inactive and M3R basal Ca ctr inactive.
Screening Cc1nc2cc3sc(C)nc3cc2s1 returned RGS4 pot inactive, MrgX1 allo act inactive, MrgX1 antag inactive, RGS4 inh inactive, MrgX1 agonist inactive and Lipid droplet inactive.
`CCC(C)(C(=O)NC1CCCCC1)N(Cc1cccs1)C(=O)c1ccc(=O)[nH]c1` (stereo not drawn) gave RGS4 pot inactive, MrgX1 allo act inactive, MrgX1 antag inactive, RGS4 inh inactive, MrgX1 agonist inactive and Lipid droplet inactive.
For COC(=O)CSc1[nH]c2cc(C)ccc2c1[N+](=O)[O-] the results were RGS4 pot inactive, MrgX1 allo act inactive, MrgX1 antag inactive, RGS4 inh 16.4, MrgX1 agonist inactive, Lipid droplet inactive, RGS4 block valid 44.0%, M3R Ca ctr inactive and M3R basal Ca ctr inactive.
O=C(c1cccc(C(F)(F)F)c1)N(c1ccccn1)C1CCCCC1 was read as RGS4 pot inactive, MrgX1 allo act inactive, MrgX1 antag inactive, RGS4 inh inactive, MrgX1 agonist inactive and Lipid droplet inactive.
`CCOC(=O)[C@H]1[C@H]2COc3cc(OC)ccc3[C@@H]2N2C(=O)N(c3ccc(Cl)cc3)C(=O)[C@@]12C` gave RGS4 pot inactive, MrgX1 allo act inactive, MrgX1 antag inactive, RGS4 inh inactive, MrgX1 agonist inactive, Lipid droplet inactive, RGS4 block valid inactive, M3R Ca ctr inactive and M3R basal Ca ctr inactive.
